Data from ChEMBL document CHEMBL4316660, “Isarubrolones Containing a Pyridooxazinium Unit from Streptomyces as Autophagy Activators” (J Nat Prod, 2019).
Calls of active or inactive are those of the source. No cut-off for these calls is given here.

Experiments:
Type in all cases: functional, cell-based
HepG2 [1] = assay: Induction of autophagy in human HepG2 cells assessed as decrease in ATG4a protein level up to 20 uM measured after 24 hrs by Western blot analysis
In short: (§1)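 HepG2 cells exposed 24 h to test agent at final 1, 5, 10 or 20 μM. Lysis in RIPA buffer with protease inhibitor cocktail. Proteins resolved on 12% SDS-PAGE, blotted to nitrocellulose, and probed with antibodies to LC3B, P62, ATG5, ATG7, ATG4a and ATG4b. GAPDH served as loading control. Autophagosome formation was read as the LC3B II/I ratio.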

HepG2 [2] = assay: Induction of autophagy in human HepG2 cells assessed as decrease in P62 protein level measured after 24 hrs by Western blot analysis; in short: as §1
HepG2 [3] = assay: Induction of autophagy in human HepG2 cells assessed as increase in ATG4b protein level up to 20 uM measured after 24 hrs by Western blot analysis; in short: as §1
HepG2 [4] = assay: Induction of autophagy in human HepG2 cells assessed as increase in ATG7 protein level up to 20 uM measured after 24 hrs by Western blot analysis; in short: as §1
HepG2 [5] = assay: Induction of autophagy in human HepG2 cells assessed as increase in ATG5 protein level up to 20 uM measured after 24 hrs by Western blot analysis; in short: as §1
HepG2 [6] = assay: Induction of autophagy in human HepG2 cells assessed as increase in LC3B2/1 ratio up to 20 uM measured after 24 hrs by Western blot analysis; in short: as §1
HCT-116 = assay: Cytotoxicity against human HCT116 cells by MTT assay
A549 = assay: Cytotoxicity against human A549 cells by MTT assay
HepG2 [7] = assay: Cytotoxicity against human HepG2 cells by MTT assay
NCI-H460 = assay: Cytotoxicity against human H460 cells by MTT assay

CCCC(=O)C1=C2C=C(C)Oc3c4c(c(=O)cc(c32)C1=O)[C@]1(O)[C@H](O4)O[C@H](C)[C@@H](OC)[C@H]1O
Activity (HepG2 [1]): Active
Activity (HepG2 [2]): Dose-dependent effect
Activity (HepG2 [3]): Active
Activity (HepG2 [4]): Active
Activity (HepG2 [5]): Active
Activity (HepG2 [6]): Active

CC[C@H]1OC(=O)C[n+]2c(C)cc3c(c21)C(=O)c1cc(=O)c2c(c(O)c1-3)O[C@@H]1O[C@H](C)[C@@H](OC)[C@@H](O)[C@]21O
Activity (HepG2 [1]): Active
Activity (HepG2 [2]): Dose-dependent effect
Activity (HepG2 [3]): Active
Activity (HepG2 [4]): Active
Activity (HepG2 [5]): Active
Activity (HepG2 [6]): Active

CC[C@@H](O)c1nc(C)cc2c1C(=O)c1cc(=O)c3c(c(O)c1-2)O[C@@H]1O[C@H](C)[C@@H](OC)[C@@H](O)[C@]31O
Activity (HepG2 [1]): Active
Activity (HepG2 [2]): Dose-dependent effect
IC50 (HCT-116): 770 to 1800 µM
Activity (HepG2 [3]): Active
IC50 (A549): 770 to 1800 µM
IC50 (HepG2 [7]): 770 to 1800 µM
Activity (HepG2 [4]): Active
IC50 (NCI-H460): 770 to 1800 µM
Activity (HepG2 [5]): Active
Activity (HepG2 [6]): Active

CC[C@@H](O)C(=O)C1=C2C=C(C)Oc3c4c(c(=O)cc(c32)C1=O)[C@]1(O)[C@H](O4)O[C@H](C)[C@@H](OC)[C@H]1O
Activity (HepG2 [1]): Active
Activity (HepG2 [2]): Dose-dependent effect
Activity (HepG2 [3]): Active
Activity (HepG2 [4]): Active
Activity (HepG2 [5]): Active
Activity (HepG2 [6]): Active

CC[C@H]1O[C@@](C)(O)C[n+]2c(C)cc3c(c21)C(=O)c1cc(=O)c2c(c(O)c1-3)O[C@@H]1O[C@H](C)[C@@H](OC)[C@@H](O)[C@]21O
Activity (HepG2 [1]): Active
Activity (HepG2 [2]): Dose-dependent effect
IC50 (HCT-116): 190 to 530 µM
Activity (HepG2 [3]): Active
IC50 (A549): 190 to 530 µM
IC50 (HepG2 [7]): 190 to 530 µM
Activity (HepG2 [4]): Active
IC50 (NCI-H460): 190 to 530 µM
Activity (HepG2 [5]): Active
Activity (HepG2 [6]): Active
